{"source": "paper PMC6210075", "about": "(ACS Omega, 2018)", "key": {"human sEH": {"molecular_target": "T1, human sEH (Homo sapiens, UniProt P34913)", "T1 sequence (P34913 1-555)": "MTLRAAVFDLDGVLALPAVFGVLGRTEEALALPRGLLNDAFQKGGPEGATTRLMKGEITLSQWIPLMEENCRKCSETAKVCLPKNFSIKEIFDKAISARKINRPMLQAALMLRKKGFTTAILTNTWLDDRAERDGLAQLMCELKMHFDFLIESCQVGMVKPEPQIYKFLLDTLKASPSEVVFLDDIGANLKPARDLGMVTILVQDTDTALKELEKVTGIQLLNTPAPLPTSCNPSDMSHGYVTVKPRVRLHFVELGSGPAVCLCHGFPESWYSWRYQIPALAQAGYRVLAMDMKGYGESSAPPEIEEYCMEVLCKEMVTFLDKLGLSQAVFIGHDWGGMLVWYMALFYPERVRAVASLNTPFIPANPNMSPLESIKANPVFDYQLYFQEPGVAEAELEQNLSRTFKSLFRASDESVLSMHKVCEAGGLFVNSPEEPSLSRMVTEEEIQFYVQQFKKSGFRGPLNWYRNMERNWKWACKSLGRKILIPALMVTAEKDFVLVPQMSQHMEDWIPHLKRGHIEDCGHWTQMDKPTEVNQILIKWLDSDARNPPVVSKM", "assay": "sEH fluorescent inhibition assay", "format": "biochemical"}, "human FAAH [1]": {"molecular_target": "T2, human FAAH (Homo sapiens, UniProt O00519)", "T2 sequence (O00519 1-579)": "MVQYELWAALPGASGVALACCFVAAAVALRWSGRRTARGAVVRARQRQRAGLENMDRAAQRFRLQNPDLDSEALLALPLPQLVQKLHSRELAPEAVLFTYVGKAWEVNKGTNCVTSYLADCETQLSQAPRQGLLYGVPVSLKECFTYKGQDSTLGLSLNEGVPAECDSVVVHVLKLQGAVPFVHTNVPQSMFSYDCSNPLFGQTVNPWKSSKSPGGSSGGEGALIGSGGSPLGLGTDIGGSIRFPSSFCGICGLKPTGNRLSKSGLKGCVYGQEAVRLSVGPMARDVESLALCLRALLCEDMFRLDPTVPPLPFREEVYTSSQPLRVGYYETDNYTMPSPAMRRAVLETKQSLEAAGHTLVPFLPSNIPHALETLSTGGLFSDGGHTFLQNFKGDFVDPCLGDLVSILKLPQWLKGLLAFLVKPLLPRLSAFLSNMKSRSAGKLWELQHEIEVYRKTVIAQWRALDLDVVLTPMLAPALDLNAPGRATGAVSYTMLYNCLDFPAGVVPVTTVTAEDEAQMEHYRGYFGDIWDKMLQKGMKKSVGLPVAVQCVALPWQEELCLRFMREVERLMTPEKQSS", "assay": "FAAH fluorescent inhibition assay", "format": "biochemical"}, "human FAAH [2]": {"molecular_target": "T2, human FAAH", "assay": "Ki and kinact determination on FAAH", "format": "biochemical", "outline": "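Crude baculovirus-expressed recombinant FAAH (High Five cell S9 fraction in 50 mM Tris/HCl pH 8.0, 1 mM CHAPS, 10% glycerol). OMP (100 μM final) was mixed with a range of test compound concentrations and held 5 min at 37 °C.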"}, "mouse sEH": {"molecular_target": "T3, mouse sEH (Mus musculus, UniProt P34914)", "T3 sequence (P34914 1-554)": "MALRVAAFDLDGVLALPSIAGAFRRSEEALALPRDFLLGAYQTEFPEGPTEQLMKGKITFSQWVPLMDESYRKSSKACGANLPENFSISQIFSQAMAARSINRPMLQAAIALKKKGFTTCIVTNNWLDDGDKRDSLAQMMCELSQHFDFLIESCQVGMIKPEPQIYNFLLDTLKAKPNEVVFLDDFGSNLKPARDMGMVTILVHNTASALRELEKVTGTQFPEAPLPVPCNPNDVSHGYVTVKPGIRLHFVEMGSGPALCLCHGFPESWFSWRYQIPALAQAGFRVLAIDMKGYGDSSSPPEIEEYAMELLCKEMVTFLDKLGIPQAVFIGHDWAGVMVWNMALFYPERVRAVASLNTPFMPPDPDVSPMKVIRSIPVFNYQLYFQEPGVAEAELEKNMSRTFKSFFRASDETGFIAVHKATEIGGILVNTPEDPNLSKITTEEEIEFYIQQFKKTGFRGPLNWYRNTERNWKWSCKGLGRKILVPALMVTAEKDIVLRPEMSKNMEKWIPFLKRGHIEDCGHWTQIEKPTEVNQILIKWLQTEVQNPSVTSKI", "assay": "sEH fluorescent inhibition assay, recombinant mouse sEH", "format": "biochemical"}, "serine hydrolases [3]": {"tested_on": "serine hydrolases", "assay": "Activity-based protein profiling", "format": "biochemical, mouse", "conditions": "mouse liver tissue homogenate, inhibitor 20 µM"}, "serine hydrolases [4]": {"molecular_target": "T4, serine hydrolases (Mus musculus, UniProt O08914)", "T4 sequence (O08914 1-579)": "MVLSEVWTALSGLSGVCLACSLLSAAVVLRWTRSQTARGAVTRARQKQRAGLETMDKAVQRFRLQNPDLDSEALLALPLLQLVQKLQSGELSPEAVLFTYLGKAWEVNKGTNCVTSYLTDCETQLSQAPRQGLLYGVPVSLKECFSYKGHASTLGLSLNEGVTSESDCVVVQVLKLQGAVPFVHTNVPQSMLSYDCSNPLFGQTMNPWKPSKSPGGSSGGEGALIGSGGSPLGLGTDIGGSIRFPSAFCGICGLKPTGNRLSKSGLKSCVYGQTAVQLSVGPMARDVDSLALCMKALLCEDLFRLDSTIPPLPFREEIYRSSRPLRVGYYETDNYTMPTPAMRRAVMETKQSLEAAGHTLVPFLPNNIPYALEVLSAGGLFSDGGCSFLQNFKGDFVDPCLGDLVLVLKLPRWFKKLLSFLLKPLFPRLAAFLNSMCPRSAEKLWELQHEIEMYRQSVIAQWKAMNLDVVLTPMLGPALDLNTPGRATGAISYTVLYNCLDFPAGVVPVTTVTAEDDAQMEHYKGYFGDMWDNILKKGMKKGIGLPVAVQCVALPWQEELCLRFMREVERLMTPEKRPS", "assay": "Activity-based protein profiling", "format": "biochemical", "conditions": "mouse brain tissue homogenate, inhibitor 20 µM"}}, "data": [{"compound": "O=C(Nc1cccnc1)N1CCC(Cc2cccc(Oc3ccc(C(F)(F)F)cn3)c2)CC1", "note": "[PF-3845, reference compound]", "values": [{"measurement": "IC50", "setting": "human sEH", "value": 12000, "unit": "nM"}, {"measurement": "IC50", "setting": "human FAAH [1]", "value": 0.65, "unit": "nM"}, {"measurement": "Ki", "setting": "human FAAH [2]", "value": 3.5, "unit": "nM"}, {"measurement": "IC50", "setting": "mouse sEH", "value": 1200, "unit": "nM"}, {"measurement": "other serine hydrolase bands (ABPP)", "setting": "serine hydrolases [3]", "value": "neither 11, 13, 14, 18, nor PF-3845 had any effect on the intensity of other bands"}, {"measurement": "intensity of the FAAH band (ABPP)", "setting": "serine hydrolases [4]", "value": "reduced"}]}, {"compound": "O=C(Nc1ccc(C(F)(F)F)cc1F)N1CCC(Cc2cccc(Oc3ccc(C(F)(F)F)cn3)c2)CC1", "note": "[compound 18]", "values": [{"measurement": "difference in potency on sEH", "setting": "human sEH; compared to 11", "value": "< 3", "unit": "fold"}, {"measurement": "difference in potency on FAAH", "setting": "human FAAH [1]; compared to 11", "value": "< 3", "unit": "fold"}, {"measurement": "Ki", "setting": "human FAAH [2]", "value": 24, "unit": "nM"}, {"measurement": "kinact", "setting": "human FAAH [2]", "value": 0.000283, "unit": "s⁻¹"}, {"measurement": "kinact/KI", "setting": "human FAAH [2]", "value": 700000, "unit": "M⁻¹ s⁻¹"}, {"measurement": "IC50", "setting": "mouse sEH", "value": 360, "unit": "nM"}, {"measurement": "other serine hydrolase bands (ABPP)", "setting": "serine hydrolases [3]", "value": "neither 11, 13, 14, 18, nor PF-3845 had any effect on the intensity of other bands"}, {"measurement": "intensity of the FAAH band (ABPP)", "setting": "serine hydrolases [4]", "value": "does not appear to fully inhibit the band corresponding to FAAH"}]}]}
